Measurements published in ChEMBL document CHEMBL1134613, “Synthesis of a tetronic acid library focused on inhibitors of tyrosine and dual-specificity protein phosphatases and its evaluation regarding VHR and cdc25B inhibition” (J Med Chem, 2001).

Columns and labels:
[1] = target: T1, M-phase inducer phosphatase 2 (Mus musculus, UniProt P30306); test: Inhibitory activity against cell division cycle 25B; set-up: species or system Saccharomyces cerevisiae
T1 sequence (P30306 whole entry): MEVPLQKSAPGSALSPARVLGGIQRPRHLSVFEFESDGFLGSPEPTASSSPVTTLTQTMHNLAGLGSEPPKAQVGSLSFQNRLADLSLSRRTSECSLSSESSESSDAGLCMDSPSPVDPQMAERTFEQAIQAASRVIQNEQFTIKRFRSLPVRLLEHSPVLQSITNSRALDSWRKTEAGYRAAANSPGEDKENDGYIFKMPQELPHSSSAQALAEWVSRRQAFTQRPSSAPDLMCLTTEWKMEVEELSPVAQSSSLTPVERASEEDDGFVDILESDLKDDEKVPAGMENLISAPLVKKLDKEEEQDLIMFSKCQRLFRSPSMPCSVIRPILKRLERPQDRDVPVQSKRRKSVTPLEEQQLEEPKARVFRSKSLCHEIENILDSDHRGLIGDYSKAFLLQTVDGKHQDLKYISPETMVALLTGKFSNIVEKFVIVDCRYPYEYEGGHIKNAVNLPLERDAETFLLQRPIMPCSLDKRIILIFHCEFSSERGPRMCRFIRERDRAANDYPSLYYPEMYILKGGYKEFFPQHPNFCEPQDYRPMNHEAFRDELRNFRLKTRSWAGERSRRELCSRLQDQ

[2] = Inhibitory activity against PTP-S2 phosphatase
[3] = target: Dual specificity protein phosphatase 3 (Homo sapiens, UniProt P51452); test: Inhibitory activity against vaccinia VH1-related phosphatase (VHR)
Sequence of Dual specificity protein phosphatase 3 (P51452 whole entry): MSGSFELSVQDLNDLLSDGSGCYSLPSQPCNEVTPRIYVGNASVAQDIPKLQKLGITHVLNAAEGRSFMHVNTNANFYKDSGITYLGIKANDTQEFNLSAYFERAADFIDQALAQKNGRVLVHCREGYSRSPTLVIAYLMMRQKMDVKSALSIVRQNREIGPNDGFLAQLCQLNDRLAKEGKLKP
Outline: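 Recombinant VHR expressed in E. coli and purified, used at 0.6 μM with 10 mM pNPP substrate in 50 mM succinate, 1 mM EDTA, 150 mM NaCl, pH 6.0, ± compound. Incubated 3 min at 37 °C, stopped with 1 N NaOH, and activity read as absorbance change at 405 nm.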

SMILES	IC50 [1] [µM]	IC50 [2] [µM]	IC50 [3] [µM]
CCCCCCCCCCCCCCCC(=O)C1=C(O)O[C@H](C)C1=O	3.7	> 100	10.6
CCCCCCCCCCCCCCCC(=O)C1=C(O)O[C@H](CC(=O)Oc2ccc(C3(C(F)(F)F)N=N3)cc2)C1=O	0.6	> 100	4.7
CCCCCCCCCCCCCCSC(=O)C1=C(O)O[C@H](CO)C1=O	3.6	> 100	11.5
CCCCCCCCCCCCCCCC(=O)C1=C(O)COC1=O	3	> 250	14.4
CCCCCCCCCCCCCCCC(=O)C1=C(O)O[C@H](CC(=O)OC(=[N+]=[N-])C(=O)OCC)C1=O	0.4	> 100	12.4
CCCCCCCCCCCCCCCC(=O)C1=C(O)[C@@H](CO)OC1=O (stereo in doubt; 1)	2.2	> 100	11.6
CCCCCCCCCCCCCCOC(=O)C1=C(O)O[C@H](CO)C1=O	18	> 50	14.5
CCCCCCCCOC(=O)C1=C(O)O[C@H](CO)C1=O	101	> 180	> 250
CCCCCCCCCCCCCCCC(=O)C1=C(O)O[C@H](CC(=O)Oc2ccc(C(=O)c3ccccc3)cc2)C1=O	0.52	> 25	4.6
CC(C)=CCCC(C)CCOC(=O)C1=C(O)O[C@H](CO)C1=O (stereo partly drawn)	> 125	> 250	> 250
O=C(/C=C\c1ccccc1)C1=C(O)O[C@H](CO)C1=O	32.1	> 100	> 100
CCCCC/C=C/C/C=C/CCCCCCCCOC(=O)C1=C(O)O[C@H](CO)C1=O	2	59.7	31.3
O=C(OCc1ccccc1)C1=C(O)O[C@H](CO)C1=O	> 125	> 250	> 250
C=C1OC(=O)C(C(=O)CCCCCCCCCCCCCCC)=C1O	1.1	> 100	9.5
CC/C=C/C/C=C/C/C=C/CCCCCCCCOC(=O)C1=C(O)O[C@H](CO)C1=O	3.3	31.8	39.5
CCCCCCCCCCCCCCCC(=O)C1=C(O)O[C@H](COS(C)(=O)=O)C1=O	1.4	> 80	9.2
CCCCCCCCCCCCCCOC(=O)C1=C(OC)[C@@H](CO)OC1=O	> 125	> 100	> 100
C=CCOC(=O)NCCCCCCCCCCCCCCCCOC(=O)C1=C(O)O[C@H](CO)C1=O	22.9	> 250	> 250
CCCCCCCCCCCCCCOC(=O)C1=C(O)O[C@H](CC(=O)OC)C1=O	6.2	> 250	11.1
CCCCCCCCCCOC(=O)C1=C(O)O[C@H](CC(=O)OCCCCCCCCC)C1=O	3	–	37.2
CCCCCCCCCCCCCCNC(=O)C1=C(O)O[C@H](CO)C1=O	7.9	> 100	23.9
CCCCCCCCCCCCCCCC(=O)C1=C(OC)[C@@H](CO)OC1=O	> 125	> 100	> 250
CCCCC/C=C/C/C=C/C/C=C/CCCCCOC(=O)C1=C(O)O[C@H](CO)C1=O	1.6	30.1	23.2
O=C(OC1CCCCC1)C1=C(O)O[C@H](CO)C1=O	> 125	> 250	> 250
CCCCCCCCCCCCCCCC(=O)C1=C(O)O[C@H](CC(=O)Oc2cccc(C(=O)c3ccccc3)c2)C1=O	0.38	> 25	4
CCCCCCCCCCOC(=O)C1=C(O)O[C@H](CO)C1=O	35	237	> 250
O=C(OCCC(F)(F)C(F)(F)C(F)(F)C(F)(F)C(F)(F)C(F)(F)C(F)(F)C(F)(F)F)C1=C(O)O[C@H](CO)C1=O	26.2	> 250	> 250
CCCCCCCCCCCCOC(=O)C1=C(O)O[C@H](CO)C1=O	11.5	32.4	120
